Converted amounts (≈) assume the structure as drawn.
What was measured:
[1] = system: Staphylococcus aureus; assay: Antibacterial activity against Staphylococcus aureus ATCC 6538 incubated for 24 hrs followed by serial sub-cultivation for 24 hrs by microdilution method; type: functional; conditions: ATCC 6538, 24 h
Method in brief: (§1)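 MBC: after the 24 h LB broth microdilution (1.0 × 10⁴ CFU per well, 160 rpm), wells were serially sub-cultured into fresh broth plates and incubated a further 24 h. MBC is the lowest concentration with no visible growth, taken as 99.5% killing of the original inoculum. Duplicate, repeated three times.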

[2] = system: Aspergillus fumigatus; assay: Antifungal activity against Aspergillus fumigatus isolated from human incubated for 72 hrs followed by serial sub-cultivation for 72 hrs by serial dilution technique; type: functional
Method in brief: (§2)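 MFC: material from 72 h malt broth microdilution wells was serially sub-cultured into fresh broth plates and incubated a further 72 h at 28 °C. Fungicidal concentration is taken from growth after sub-culture. Duplicate, repeated three times.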

[3] = system: Escherichia coli; assay: Antibacterial activity against Escherichia coli ATCC 35210 after 24 hrs by microdilution method; type: functional; conditions: ATCC 35210, 24 h
Method in brief: (§3)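 Broth microdilution in 96-well plates. Bacterial suspensions were adjusted in sterile saline to 1.0 × 10⁵ CFU/ml, prepared daily and kept at 4 °C. Compound was added to LB broth with 1.0 × 10⁴ CFU per well and shaken at 160 rpm for 24 h at […] (so in the source). MIC is the lowest concentration with no visible growth under a binocular microscope. OD655 was also read. Duplicate, repeated three times.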

[4] = system: Listeria monocytogenes; assay: Antibacterial activity against Listeria monocytogenes NCTC 7973 after 24 hrs by microdilution method; type: functional; conditions: NCTC 7973, 24 h; method in brief: as §3
[5] = system: Bacillus cereus; assay: Antibacterial activity against clinical isolate of Bacillus cereus after 24 hrs by microdilution method; type: functional; method in brief: as §3
[6] = system: Aspergillus niger; assay: Antifungal activity against Aspergillus niger ATCC 6275 after 72 hrs by serial dilution technique; type: functional; conditions: ATCC 6275, 72 h
Method in brief: (§4)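 Modified microdilution in 96-well plates. Fungi were kept on malt agar at 4 °C. Spores were washed off in sterile 0.85% saline with 0.1% Tween 80. Compounds were dissolved at 1 mg/ml in 5% DMSO with 0.1% Tween 80 and added to malt broth with inoculum. Plates were shaken at 160 rpm for 72 h at 28 °C. Duplicate, repeated three times.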

[7] = system: Talaromyces funiculosus; assay: Ratio of bifonazole to compound for Penicillium funiculosum ATCC 36839; type: functional
[8] = system: Bacillus cereus; assay: Antibacterial activity against clinical isolate of Bacillus cereus incubated for 24 hrs followed by serial sub-cultivation for 24 hrs by microdilution; type: functional; method in brief: as §1
[9] = system: Aspergillus fumigatus; assay: Ratio of ketoconazole to compound for Aspergillus fumigatus isolated from human; type: functional
[10] = system: Pseudomonas aeruginosa; assay: Antibacterial activity against Pseudomonas aeruginosa ATCC 27853 incubated for 24 hrs followed by serial sub-cultivation for 24 hrs by microdilution; type: functional; conditions: ATCC 27853, 24 h; method in brief: as §1
[11] = system: Aspergillus flavus; assay: Antifungal activity against Aspergillus flavus ATCC 9643 incubated for 72 hrs followed by serial sub-cultivation for 72 hrs by serial dilution technique; type: functional; conditions: ATCC 9643, 72 h; method in brief: as §2
[12] = system: Micrococcus flavus; assay: Antibacterial activity against Micrococcus flavus ATCC 10240 incubated for 24 hrs followed by serial sub-cultivation for 24 hrs by microdilution; type: functional; conditions: ATCC 10240, 24 h; method in brief: as §1
[13] = system: Trichoderma viride; assay: Antifungal activity against Trichoderma viride IAM 5061 after 72 hrs by serial dilution technique; type: functional; conditions: IAM 5061, 72 h; method in brief: as §4
[14] = system: Salmonella typhimurium; assay: Antibacterial activity against Salmonella Typhimurium ATCC 13311 after 24 hrs by microdilution method; type: functional, Salmonella enterica subsp. enterica serovar Typhimurium; conditions: Salmonella enterica, ATCC 13311, 24 h; method in brief: as §3
[15] = system: Pseudomonas aeruginosa; assay: Ratio of ampicillin MIC to compound MIC for Pseudomonas aeruginosa ATCC 27853; type: functional
[16] = system: Talaromyces funiculosus; assay: Antifungal activity against Penicillium funiculosum ATCC 36839 after 72 hrs by serial dilution technique; type: functional; conditions: ATCC 36839, 72 h; method in brief: as §4
[17] = system: Candida albicans; assay: Antifungal activity against Candida albicans isolated from human after 72 hrs by serial dilution technique; type: functional; method in brief: as §4
[18] = system: Aspergillus ochraceus; assay: Ratio of bifonazole to compound for Aspergillus ochraceus ATCC 12066; type: functional
[19] = system: Penicillium ochrochloron; assay: Antifungal activity against Penicillium ochrochloron ATCC 9112 incubated for 72 hrs followed by serial sub-cultivation for 72 hrs by serial dilution technique; type: functional; conditions: ATCC 9112, 72 h; method in brief: as §2
[20] = system: Staphylococcus aureus; assay: Antibacterial activity against Staphylococcus aureus ATCC 6538 after 24 hrs by microdilution method; type: functional; conditions: ATCC 6538, 24 h; method in brief: as §3
[21] = system: Penicillium ochrochloron; assay: Ratio of bifonazole to compound for Penicillium ochrochloron ATCC 9112; type: functional
[22] = system: Enterococcus faecalis; assay: Antibacterial activity against Enterococcus faecalis isolated from human after 24 hrs by microdilution method; type: functional; method in brief: as §3
[23] = system: Aspergillus niger; assay: Ratio of bifonazole to compound for Aspergillus niger ATCC 6275; type: functional
[24] = system: Aspergillus niger; assay: Antifungal activity against Aspergillus niger ATCC 6275 incubated for 72 hrs followed by serial sub-cultivation for 72 hrs by serial dilution technique; type: functional; conditions: ATCC 6275, 72 h; method in brief: as §2
[25] = system: Escherichia coli; assay: Antibacterial activity against Escherichia coli ATCC 35210 incubated for 24 hrs followed by serial sub-cultivation for 24 hrs by microdilution; type: functional; conditions: ATCC 35210, 24 h; method in brief: as §1
[26] = system: Micrococcus flavus; assay: Antibacterial activity against Micrococcus flavus ATCC 10240 after 24 hrs by microdilution method; type: functional; conditions: ATCC 10240, 24 h; method in brief: as §3
[27] = system: Penicillium ochrochloron; assay: Antifungal activity against Penicillium ochrochloron ATCC 9112 after 72 hrs by serial dilution technique; type: functional; conditions: ATCC 9112, 72 h; method in brief: as §4
[28] = system: Salmonella typhimurium; assay: Antibacterial activity against Salmonella Typhimurium ATCC 13311 incubated for 24 hrs followed by serial sub-cultivation for 24 hrs by microdilution; type: functional, Salmonella enterica subsp. enterica serovar Typhimurium; conditions: Salmonella enterica, ATCC 13311, 24 h; method in brief: as §1
[29] = system: Trichoderma viride; assay: Antifungal activity against Trichoderma viride IAM 5061 incubated for 72 hrs followed by serial sub-cultivation for 72 hrs by serial dilution technique; type: functional; conditions: IAM 5061, 72 h; method in brief: as §2
[30] = system: Enterococcus faecalis; assay: Antibacterial activity against Enterococcus faecalis isolated from human incubated for 24 hrs followed by serial sub-cultivation for 24 hrs by microdilution; type: functional; method in brief: as §1
[31] = system: Aspergillus ochraceus; assay: Antifungal activity against Aspergillus ochraceus ATCC 12066 incubated for 72 hrs followed by serial sub-cultivation for 72 hrs by serial dilution technique; type: functional; conditions: ATCC 12066, 72 h; method in brief: as §2
[32] = system: Aspergillus ochraceus; assay: Ratio of ketoconazole to compound for Aspergillus ochraceus ATCC 12066; type: functional
[33] = system: Candida albicans; assay: Antifungal activity against Candida albicans isolated from human incubated for 72 hrs followed by serial sub-cultivation for 72 hrs by serial dilution technique; type: functional; method in brief: as §2
[34] = system: Trichoderma viride; assay: Ratio of bifonazole to compound for Trichoderma viride IAM 5061; type: functional
[35] = system: Candida albicans; assay: Ratio of ketoconazole to compound for Candida albicans isolated from human; type: functional
[36] = system: Aspergillus ochraceus; assay: Antifungal activity against Aspergillus ochraceus ATCC 12066 after 72 hrs by serial dilution technique; type: functional; conditions: ATCC 12066, 72 h; method in brief: as §4
[37] = system: Talaromyces funiculosus; assay: Antifungal activity against Penicillium funiculosum ATCC 36839 incubated for 72 hrs followed by serial sub-cultivation for 72 hrs by serial dilution technique; type: functional; conditions: ATCC 36839, 72 h; method in brief: as §2
[38] = system: Aspergillus flavus; assay: Antifungal activity against Aspergillus flavus ATCC 9643 after 72 hrs by serial dilution technique; type: functional; conditions: ATCC 9643, 72 h; method in brief: as §4
[39] = system: Pseudomonas aeruginosa; assay: Antibacterial activity against Pseudomonas aeruginosa ATCC 27853 after 24 hrs by microdilution method; type: functional; conditions: ATCC 27853, 24 h; method in brief: as §3
[40] = system: Candida albicans; assay: Ratio of bifonazole to compound for Candida albicans isolated from human; type: functional
[41] = system: Listeria monocytogenes; assay: Antibacterial activity against Listeria monocytogenes NCTC 7973 incubated for 24 hrs followed by serial sub-cultivation for 24 hrs by microdilution; type: functional; conditions: NCTC 7973, 24 h; method in brief: as §1
[42] = system: Penicillium ochrochloron; assay: Ratio of ketoconazole to compound for Penicillium ochrochloron ATCC 9112; type: functional
[43] = system: Aspergillus ochraceus; assay: Antifungal activity against Aspergillus ochraceus after 72 hrs by serial dilution technique

CCNc1nc(C)c(C(=O)/C=C/c2cccc(Br)c2)s1
MBC [1]: 71.4 µM (≈ 25.1 µg/mL)
MFC [2]: 57.1 µM (≈ 20.1 µg/mL)
MIC [3]: 57.1 µM (≈ 20.1 µg/mL)
MIC [4]: 85.7 µM (≈ 30.1 µg/mL)
MIC [5]: 28.6 µM (≈ 10 µg/mL)
MIC [6]: 42.9 µM (≈ 15.1 µg/mL)
Ratio [7]: 10
MBC [8]: 71.4 µM (≈ 25.1 µg/mL)
Ratio [9]: 10
MBC [10]: 71.4 µM (≈ 25.1 µg/mL)
MFC [11]: 57.1 µM (≈ 20.1 µg/mL)
MBC [12]: 85.7 µM (≈ 30.1 µg/mL)
MIC [13]: 28.9 µM (≈ 10.2 µg/mL)
MIC [14]: 57.1 µM (≈ 20.1 µg/mL)
Ratio [15]: 10
MIC [16]: 28.9 µM (≈ 10.2 µg/mL)
MIC [17]: 28.9 µM (≈ 10.2 µg/mL)
Ratio [18]: 10
MFC [19]: 58.2 µM (≈ 20.4 µg/mL)
MIC [20]: 57.1 µM (≈ 20.1 µg/mL)
Ratio [21]: 10
MIC [22]: 57.1 µM (≈ 20.1 µg/mL)
Ratio [23]: 10
MFC [24]: 57.1 µM (≈ 20.1 µg/mL)
MBC [25]: 71.4 µM (≈ 25.1 µg/mL)
MIC [26]: 57.1 µM (≈ 20.1 µg/mL)
MIC [27]: 28.9 µM (≈ 10.2 µg/mL)
MBC [28]: 71.4 µM (≈ 25.1 µg/mL)
MFC [29]: 57.2 µM (≈ 20.1 µg/mL)
MBC [30]: 71.4 µM (≈ 25.1 µg/mL)
MFC [31]: 42.9 µM (≈ 15.1 µg/mL)
Ratio [32]: 10
MFC [33]: 57.2 µM (≈ 20.1 µg/mL)
Ratio [34]: 10
Ratio [35]: 10
MIC [36]: 28.9 µM (≈ 10.2 µg/mL)
MFC [37]: 42.9 µM (≈ 15.1 µg/mL)
MIC [38]: 42.9 µM (≈ 15.1 µg/mL)
MIC [39]: 57.1 µM (≈ 20.1 µg/mL)
Ratio [40]: 10
MBC [41]: 100 µM (≈ 35.1 µg/mL)
Ratio [42]: 10
MIC [43]: 42.9 µM (≈ 15.1 µg/mL)

CCNc1nc(C)c(C(=O)/C=C/c2ccc(OC)cc2)s1
MBC [1]: 99.3 µM (≈ 30 µg/mL)
MFC [2]: 82.8 µM (≈ 25 µg/mL)
MIC [3]: 49.7 µM (≈ 15 µg/mL)
MIC [4]: 82.8 µM (≈ 25 µg/mL)
MIC [5]: 66.2 µM (≈ 20 µg/mL)
MIC [6]: 33.1 µM (≈ 10 µg/mL)
Ratio [7]: 10
MBC [8]: 82.8 µM (≈ 25 µg/mL)
Ratio [9]: 10
MBC [10]: 82.8 µM (≈ 25 µg/mL)
MFC [11]: 82.8 µM (≈ 25 µg/mL)
MBC [12]: 82.5 µM (≈ 24.9 µg/mL)
MIC [13]: 33.1 µM (≈ 10 µg/mL)
MIC [14]: 49.7 µM (≈ 15 µg/mL)
Ratio [15]: 10
MIC [16]: 33.1 µM (≈ 10 µg/mL)
MIC [17]: 66.2 µM (≈ 20 µg/mL)
Ratio [18]: 10
MFC [19]: 82.8 µM (≈ 25 µg/mL)
MIC [20]: 66.2 µM (≈ 20 µg/mL)
Ratio [21]: 10
MIC [22]: 66.2 µM (≈ 20 µg/mL)
Ratio [23]: 10
MFC [24]: 66.2 µM (≈ 20 µg/mL)
MBC [25]: 66.2 µM (≈ 20 µg/mL)
MIC [26]: 31.3 µM (≈ 9.47 µg/mL)
MIC [27]: 66.2 µM (≈ 20 µg/mL)
MBC [28]: 49.7 µM (≈ 15 µg/mL)
MFC [29]: 66.2 µM (≈ 20 µg/mL)
MBC [30]: 99.3 µM (≈ 30 µg/mL)
MFC [31]: 82.8 µM (≈ 25 µg/mL)
Ratio [32]: 10
MFC [33]: 82.8 µM (≈ 25 µg/mL)
Ratio [34]: 10
Ratio [35]: 10
MIC [36]: 66.2 µM (≈ 20 µg/mL)
MFC [37]: 66.2 µM (≈ 20 µg/mL)
MIC [38]: 66.2 µM (≈ 20 µg/mL)
MIC [39]: 66.2 µM (≈ 20 µg/mL)
Ratio [40]: 10
MBC [41]: 99.3 µM (≈ 30 µg/mL)
Ratio [42]: 10
MIC [43]: 66.2 µM (≈ 20 µg/mL)

— ChEMBL document CHEMBL1926569, “Novel (E)-1-(4-methyl-2-(alkylamino)thiazol-5-yl)-3-arylprop-2-en-1-ones as potent antimicrobial agents” (2011)
